The target in experiment [1] is T1, NAD-dependent protein deacetylase sirtuin-2 (Homo sapiens, UniProt Q8IXJ6).
T1 sequence (Q8IXJ6 whole entry): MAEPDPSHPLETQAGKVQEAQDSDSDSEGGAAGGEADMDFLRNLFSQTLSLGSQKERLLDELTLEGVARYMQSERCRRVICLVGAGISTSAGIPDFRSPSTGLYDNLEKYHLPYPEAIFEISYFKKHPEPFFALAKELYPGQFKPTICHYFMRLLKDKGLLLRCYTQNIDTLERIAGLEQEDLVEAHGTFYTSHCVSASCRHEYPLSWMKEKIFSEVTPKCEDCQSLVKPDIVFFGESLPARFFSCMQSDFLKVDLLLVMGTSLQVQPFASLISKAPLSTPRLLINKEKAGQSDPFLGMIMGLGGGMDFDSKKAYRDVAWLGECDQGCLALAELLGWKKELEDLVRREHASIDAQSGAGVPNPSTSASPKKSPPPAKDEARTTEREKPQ
Description: Inhibition of recombinant human C-terminal His-tagged SIRT2 (50 to 389 end residues) expressed in Escherichia coli using p53 derived (379 to 382 residues) fluorogenic peptide substrate RHKK(Ac)-AMC preincubated for 10 mins followed by substrate addition in presence of NAD+ by fluorescence assay. An outline of the steps: (§1)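 Two-step fluorogenic assay with p53 379–382 RHKK(Ac)-AMC. Compound (from 10 mM DMSO stock) preincubated ~10 min with human SIRT before substrate addition. Developer then releases fluorophore, read at ex 360/em 460 nm.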

The target of experiment [2] is T2, NAD-dependent protein deacetylase sirtuin-2 (Homo sapiens) (UniProt Q8IXJ6).
T2 sequence (whole entry): T1 sequence (Q8IXJ6 whole entry)
Description: Inhibition of recombinant human C-terminal His-tagged SIRT2 (50 to 389 end residues) expressed in Escherichia coli at 10 uM using p53 derived (379 to 382 residues) fluorogenic peptide substrate RHKK(Ac)-AMC preincubated for 10 mins followed by substrate addition in presence of NAD+ by fluorescence assay relative to control. In outline:
as §1

By IC50 is commonly meant the midpoint of a concentration-inhibition curve. The term inhibition denotes the share of the control response that was lost under treatment. Regarding `COc1ccc2ccccc2c1Cn1cnc2sc(CCNCc3cccnc3)c(C)c2c1=O`, the IC50 in experiment [1] is 2.15 µM. In experiment [2], the inhibition was found to be 93%.

Take `COc1ccccc1CNC1CCc2c(sc3ncn(Cc4cccc5cccnc45)c(=O)c23)C1` (stereo not given): the IC50 in experiment [1] was 5.61 µM. Moreover, in experiment [2], the inhibition is 85%. The like results for `COc1ccc(NC2CCc3c(sc4ncn(Cc5cccc6cccnc56)c(=O)c34)C2)cc1` (stereo not given) were, in that order, 2.48 µM and 82%. On the same counts, the results for `O=c1c2c3c(sc2ncn1Cc1ccc2ccccc2c1)CC(NCc1cncnc1)CC3` (stereo not given) are 5.3 µM and 88%. On the same counts, the results for `O=c1c2c3c(sc2ncn1Cc1cccc(-c2ccccc2)c1)CC(NCCN1CCOCC1)CC3` (stereo not given) are 3.14 µM and 77%.

In the case of `O=c1c2c3c(sc2ncn1Cc1cccc2cccnc12)CC(NCc1ccco1)CC3` (stereo not given), in experiment [1], the IC50 is 4.16 µM. The inhibition in experiment [2] came to 80%. With `COc1ccc2ccccc2c1Cn1cnc2sc3c(c2c1=O)CCC(NCCc1cccnc1)C3` (stereo not given), in experiment [1], the IC50 is 10.3 µM. The inhibition in experiment [2] is 66%. In the case of `COc1ccccc1CNC1CCc2c(sc3ncn(Cc4c(OC)ccc5ccccc45)c(=O)c23)C1` (stereo not given), the IC50 in experiment [1] turned out to be 2.24 µM. Further, in experiment [2], the inhibition is 89%. In the case of `O=c1c2c3c(sc2ncn1Cc1ccc2ccccc2c1)CC(NCc1ccncc1)CC3` (stereo not given), the IC50 in experiment [1] is 3.14 µM. The inhibition in experiment [2] came to 92%. With `O=c1c2c3c(sc2ncn1Cc1cccc2cccnc12)CC(NC1CCCc2ccccc21)CC3` (stereo not given), the IC50 in experiment [1] was determined as 5.49 µM. The inhibition in experiment [2] worked out at 80%. For `COc1ccc(CNC2CCc3c(sc4ncn(Cc5cccc6cccnc56)c(=O)c34)C2)cc1` (stereo not given), the IC50 in experiment [1] amounted to 1.83 µM. In experiment [2], the inhibition was 95%. For `O=c1c2c3c(sc2ncn1Cc1cccc2cccnc12)CC(NCC1CCCCC1)CC3` (stereo not given), the IC50 in experiment [1] was found to be 2.43 µM. In addition, in experiment [2], the inhibition was 94%.

Regarding `COc1ccc2ccccc2c1Cn1cnc2sc3c(c2c1=O)CCC(NC1CCOCC1)C3` (stereo not given), in experiment [1], the IC50 came to 1.11 µM. Also, in experiment [2], the inhibition stood at 96%. Consider `COc1ccc2ccccc2c1Cn1cnc2sc(CCNCc3ccncc3)c(C)c2c1=O`, for which the IC50 in experiment [1] came to 2.93 µM. Moreover, the inhibition in experiment [2] is 94%. With `Cc1ccc(NC2CCc3c(sc4ncn(Cc5cccc6cccnc56)c(=O)c34)C2)cc1` (stereo not given), in experiment [1], the IC50 is 4.25 µM. In addition, the inhibition in experiment [2] came to 78%. On the same counts, the results for `COc1ccccc1Cn1cnc2sc3c(c2c1=O)CCC(NCc1ccccc1)C3` (stereo not given) are 10.4 µM and 75%. Consider `O=c1c2c3c(sc2ncn1Cc1cccc2cccnc12)CC(NCc1cccs1)CC3` (stereo not given), for which, in experiment [1], the IC50 worked out at 2.56 µM. Also, the inhibition in experiment [2] was 88%. For `COc1ccc(CNC2CCc3c(sc4ncn(Cc5cccc6cccnc56)c(=O)c34)C2)cn1` (stereo not given), the IC50 in experiment [1] came to 2.65 µM. For the same molecule, in experiment [2], the inhibition was 90%. With `COc1ccc2ccccc2c1Cn1cnc2sc3c(c2c1=O)CCC(NCc1cccs1)C3` (stereo not given), the IC50 in experiment [1] turned out to be 6.03 µM. In addition, the inhibition in experiment [2] is 69%. The like results for `O=c1c2c3c(sc2ncn1Cc1cccc(-c2ccccc2)c1)CC(NCCN1CCCC1)CC3` (stereo not given) were, in that order, 3.78 µM and 77%. `COc1ccccc1Cn1cnc2sc3c(c2c1=O)CCC(NCC1CCCCC1)C3` (stereo not given): the IC50 in experiment [1] stood at 9.18 µM. Moreover, in experiment [2], the inhibition was found to be 79%. As for `Cc1noc(C)c1CNC1CCc2c(sc3ncn(Cc4cccc5cccnc45)c(=O)c23)C1` (stereo not given), in experiment [1], the IC50 is 6.94 µM. Moreover, the inhibition in experiment [2] is 80%.

Consider `Cc1noc(C)c1CNC1CCc2c(sc3ncn(Cc4cccc5ccccc45)c(=O)c23)C1` (stereo not given), for which the IC50 in experiment [1] stood at 1.85 µM. In addition, the inhibition in experiment [2] was 85%. Turning to `COc1ccc(CNC2CCc3c(sc4ncn(Cc5ccc6ccccc6c5)c(=O)c34)C2)cc1` (stereo not given), in experiment [1], the IC50 stood at 3.82 µM. Also, the inhibition in experiment [2] was determined as 86%. Turning to `COc1ccc(CNC2CCc3c(sc4ncn(Cc5cccc6ccccc56)c(=O)c34)C2)cc1` (stereo not given), the IC50 in experiment [1] was 3.2 µM. In addition, the inhibition in experiment [2] came out at 78%. As for `O=c1c2c3c(sc2ncn1Cc1cccc(-c2ccccc2)c1)CC(NC1CCCC1)CC3` (stereo not given), the IC50 in experiment [1] was 1.52 µM. Also, the inhibition in experiment [2] was 98%. Consider `O=c1c2c3c(sc2ncn1Cc1ccc2ccccc2c1)CC(NCc1ccco1)CC3` (stereo not given), for which the IC50 in experiment [1] was found to be 11.7 µM. Moreover, the inhibition in experiment [2] was 72%. For the molecule `O=c1c2c3c(sc2ncn1Cc1ccc2ccccc2c1)CC(NCC1CCCO1)CC3` (stereo not given), the IC50 in experiment [1] was determined as 13.1 µM. The inhibition in experiment [2] came out at 71%. In the case of `O=c1c2c3c(sc2ncn1Cc1cccc2cccnc12)CC(NCc1ccccn1)CC3` (stereo not given), the IC50 in experiment [1] amounted to 2.61 µM. In experiment [2], the inhibition came out at 87%. `O=c1c2c3c(sc2ncn1Cc1cccc2ccccc12)CC(NCC1CCCO1)CC3` (stereo not given): in experiment [1], the IC50 came out at 12.5 µM. Besides, in experiment [2], the inhibition is 67%.

In the case of `COc1cccc(CNC2CCc3c(sc4ncn(Cc5ccccc5OC)c(=O)c34)C2)c1` (stereo not given), in experiment [1], the IC50 was 13.4 µM. For the same molecule, the inhibition in experiment [2] was found to be 69%. Turning to `COc1ccc2ccccc2c1Cn1cnc2sc3c(c2c1=O)CCC(NCc1c(C)nn(C)c1C)C3` (stereo not given), the IC50 in experiment [1] was 5.11 µM. In experiment [2], the inhibition is 94%. With `COc1ccccc1CNC1CCc2c(sc3ncn(Cc4ccccc4OC)c(=O)c23)C1` (stereo not given), the IC50 in experiment [1] was determined as 9.59 µM. For the same molecule, the inhibition in experiment [2] was 72%. On the same counts, the results for `COc1ccc2ccccc2c1Cn1cnc2sc3c(c2c1=O)CCC(NCc1cccc(F)c1)C3` (stereo not given) are 4.07 µM and 73%. As to `O=c1c2c3c(sc2ncn1Cc1ccc2ccccc2c1)CC(NCCc1cccnc1)CC3` (stereo not given), the IC50 in experiment [1] turned out to be 8.68 µM. In addition, in experiment [2], the inhibition is 77%.

As to `O=c1c2c3c(sc2ncn1Cc1cccc2cccnc12)CC(NC1CCc2ccccc21)CC3` (stereo not given), the IC50 in experiment [1] was 3.09 µM. Besides, the inhibition in experiment [2] was 91%. The like results for `COc1ccc2ccccc2c1Cn1cnc2sc3c(c2c1=O)CCC(NCC1CCCCC1)C3` (stereo not given) were, in that order, 1.65 µM and 97%. As for `O=c1c2c3c(sc2ncn1Cc1cccc(-c2ccccc2)c1)CC(NCCC1CCCCC1)CC3` (stereo not given), the IC50 in experiment [1] was 3.74 µM. Besides, the inhibition in experiment [2] is 90%. On the same counts, the results for `O=c1c2c3c(sc2ncn1Cc1cccc2cccnc12)CC(NCc1ccc(Cl)cc1)CC3` (stereo not given) are 1.27 µM and 94%. For `O=c1c2c3c(sc2ncn1Cc1ccc2ccccc2c1)CC(NCC1CCCCC1)CC3` (stereo not given), the IC50 in experiment [1] amounted to 5.53 µM. In experiment [2], the inhibition worked out at 87%. Regarding `O=c1c2c3c(sc2ncn1Cc1ccc2ccccc2c1)CC(NCCc1ccncc1)CC3` (stereo not given), the IC50 in experiment [1] was 9.6 µM. Also, the inhibition in experiment [2] came to 72%.

For `COc1ccc2ccccc2c1Cn1cnc2sc(CCNC3CCOCC3)c(C)c2c1=O`, the IC50 in experiment [1] is 8.15 µM. Besides, in experiment [2], the inhibition was 68%. On to `O=c1c2c3c(sc2ncn1Cc1cccc2ccccc12)CC(NCc1ccncc1)CC3` (stereo not given), for which the IC50 in experiment [1] worked out at 3.58 µM. In addition, the inhibition in experiment [2] came to 92%. As for `O=c1c2c3c(sc2ncn1Cc1ccc2ccccc2c1)CC(NCc1ccccn1)CC3` (stereo not given), the IC50 in experiment [1] was 8.67 µM. Moreover, the inhibition in experiment [2] stood at 81%. In the case of `O=c1c2c3c(sc2ncn1Cc1cccc2ccccc12)CC(NCCc1ccncc1)CC3` (stereo not given), the IC50 in experiment [1] came out at 5.79 µM. Further, in experiment [2], the inhibition came out at 75%. For `O=c1c2c3c(sc2ncn1Cc1cccc2cccnc12)CC(NCc1ccccc1)CC3` (stereo not given), the IC50 in experiment [1] worked out at 2.5 µM. In addition, in experiment [2], the inhibition amounted to 93%. In the case of `O=c1c2c3c(sc2ncn1Cc1cccc2ccccc12)CC(NCc1cncnc1)CC3` (stereo not given), the IC50 in experiment [1] was determined as 6.45 µM. In addition, the inhibition in experiment [2] was found to be 86%. On the same counts, the results for `O=c1c2c3c(sc2ncn1Cc1cccc(-c2ccccc2)c1)CC(NCC1CCOC1)CC3` (stereo not given) are 2.58 µM and 91%. In the case of `O=c1c2c3c(sc2ncn1Cc1cccc2ccccc12)CC(NCc1cccnc1)CC3` (stereo not given), the IC50 in experiment [1] is 2.99 µM. Moreover, the inhibition in experiment [2] is 89%. With `COc1cccc(CNC2CCc3c(sc4ncn(Cc5c(OC)ccc6ccccc56)c(=O)c34)C2)c1` (stereo not given), the IC50 in experiment [1] amounted to 1.9 µM. As for `COc1ccc2ccccc2c1Cn1cnc2sc3c(c2c1=O)CCC(NCC1CCCO1)C3` (stereo not given), the IC50 in experiment [1] was determined as 1.9 µM. In addition, in experiment [2], the inhibition came out at 90%. `COc1ccc2ccccc2c1Cn1cnc2sc3c(c2c1=O)CCC(NCc1ccccc1)C3` (stereo not given): the IC50 in experiment [1] came out at 21.1 µM. As for `COc1ccc(CNC2CCc3c(sc4ncn(Cc5ccccc5)c(=O)c34)C2)cn1` (stereo not given), the inhibition in experiment [2] is 48%. With `O=c1c2c3c(sc2ncn1Cc1ccc2ccccc2c1)CC(NCc1ccc(Cl)cc1)CC3` (stereo not given), the inhibition in experiment [2] was determined as 49%. With `COc1ccccc1CNC1CCc2c(sc3ncn(Cc4cccc5ccccc45)c(=O)c23)C1` (stereo not given), the inhibition in experiment [2] is 60%. As to `COc1ccccc1NC1CCc2c(sc3ncn(Cc4cccc5cccnc45)c(=O)c23)C1` (stereo not given), the inhibition in experiment [2] stood at 69%. Consider `O=c1c2c3c(sc2ncn1Cc1ccc2ccccc2c1)CC(NCc1ccccc1Cl)CC3` (stereo not given), for which the inhibition in experiment [2] amounted to 43%.

Consider `O=c1c2c3c(sc2ncn1Cc1cccc2ccccc12)CC(NCc1cccc(Cl)c1)CC3` (stereo not given), for which the inhibition in experiment [2] was 60%. With `O=c1c2c3c(sc2ncn1Cc1cccc(-c2ccccc2)c1)CC(Nc1ccc2c(c1)OCO2)CC3` (stereo not given), the inhibition in experiment [2] is 33%. Still for that read-out and setting: the result for `O=c1c2c3c(sc2ncn1Cc1ccc2ccccc2c1)CC(NCCC1CCCCC1)CC3` (stereo not given) reads 59%.

Source of the values: ChEMBL document CHEMBL4004822, “Thienopyrimidinone Based Sirtuin-2 (SIRT2)-Selective Inhibitors Bind in the Ligand Induced Selectivity Pocket” (J Med Chem, 2017).
